Data published in ChEMBL document CHEMBL3102809, “Investigation of fluorinated and bifunctionalized 3-phenylchroman-4-one (isoflavanone) aromatase inhibitors” (Bioorg Med Chem, 2014).
Activity calls are given as the source filed them. No cut-off for these calls is given here.

Tests used:
MCF7 [1] = experiment: Cytotoxicity against estrogen-dependent human MCF7 cells after 72 hrs by MTT assay; type: functional, cell-based; settings: for IC50: MCF7, 72 h
Aromatase [2] = molecular target: T1, Aromatase (Homo sapiens, UniProt P11511)
T1 sequence (P11511 whole entry): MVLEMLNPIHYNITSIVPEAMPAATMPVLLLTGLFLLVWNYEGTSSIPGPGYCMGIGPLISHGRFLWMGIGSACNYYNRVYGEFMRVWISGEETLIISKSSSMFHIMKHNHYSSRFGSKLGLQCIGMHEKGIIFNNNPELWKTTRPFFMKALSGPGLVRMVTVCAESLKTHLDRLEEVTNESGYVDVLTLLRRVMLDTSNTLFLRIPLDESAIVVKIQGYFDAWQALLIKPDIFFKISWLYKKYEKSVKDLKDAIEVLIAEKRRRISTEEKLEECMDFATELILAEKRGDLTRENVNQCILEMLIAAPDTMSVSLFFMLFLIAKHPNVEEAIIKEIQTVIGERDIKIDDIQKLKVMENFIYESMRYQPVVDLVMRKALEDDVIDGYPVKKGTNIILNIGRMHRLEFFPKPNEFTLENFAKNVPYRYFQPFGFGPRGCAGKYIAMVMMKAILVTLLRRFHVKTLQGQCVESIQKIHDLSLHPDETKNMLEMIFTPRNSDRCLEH

[3] = Ratio of IC50 for human MCF7 cells to IC50 for human recombinant aromatase
Aromatase [4] = molecular target: T1, Aromatase; experiment: Inhibition of human recombinant aromatase expressed in baculovirus-infected cell system using 7-methoxy-trifluoromethylcoumarin as substrate after 30 mins by fluorescence assay
MCF7 [5] = experiment: Cytotoxicity against […] human MCF7 cells after 72 hrs by MTT assay; type: functional, cell-based
Summary of the method: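 MCF-7 cells were raised without estrogen and without phenol red. They were seeded at 15,000/well, incubated overnight at 37 °C, then treated 72 h with freshly dissolved compounds. Viability was read by MTT (4 h), with DMSO solubilization and absorbance at 570 nm, and IC50 was calculated.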

| IC50 (Aromatase [4]; read-out: IC50) | Compound | Ratio IC50 [3] | other results |
| --- | --- | --- | --- |
| – | O=C1c2cc(Br)ccc2OCC1c1ccccc1 (configuration not stated) | – | IC50 (MCF7 [1]): 100 µM |
| – | O=c1c(-c2ccccc2)coc2ccccc12 [ISOFLAVONE] | – | IC50 (Aromatase [2]): Not Active |
| – | O=C1c2ccccc2OCC1c1ccc(C(F)(F)F)cc1 (configuration not stated) | 2 | IC50 (Aromatase [4]): Not Active |
| – | O=C1c2ccccc2OCC1c1cccnc1 (configuration not stated) | – | IC50 (MCF7 [1]): 31 µM |
| 67.1 µM | O=C1c2cccc(F)c2OCC1c1cccnc1 (configuration not stated) | – | IC50 (MCF7 [1]): 43 µM |
| 33 µM | O=C1c2ccccc2OCC1c1ccc(F)cc1 (configuration not stated) | 2 | – |
| 190 µM | O=C1c2c(ccc3ccccc23)OCC1c1ccc(Oc2ccccc2)cc1 (configuration not stated) | – | – |
| – | O=C1c2ccccc2OCC1c1ccc(-c2ccccc2)cc1 (configuration not stated) | – | growth inhibition (GI) (MCF7 [1]): inactive |
| 24 µM | O=C1c2ccccc2OCC1c1ccccc1F (configuration not stated) | 2 | – |
| 20 µM | O=C1c2ccccc2OCC1c1cc(F)cc(F)c1 (configuration not stated) | – | – |
| – | O=C1c2cc(F)ccc2OCC1c1ccccc1 (configuration not stated) | 2 | – |
| 0.8 µM | O=C1c2cc(F)ccc2OCC1c1cccnc1 (configuration not stated) | – | growth inhibition (GI) (MCF7 [1]): inactive |
| 2.5 µM | COc1ccc2c(c1)C(=O)C(c1cccnc1)CO2 (configuration not stated) | – | growth inhibition (GI) (MCF7 [5]): inactive; growth inhibition (GI) (MCF7 [1]): inactive |
| 35 µM | O=C1c2ccccc2OCC1c1cccc(F)c1 (configuration not stated) | 2 | – |
| 15 µM | O=C1c2cccc(F)c2OCC1c1ccccc1 (configuration not stated) | 2 | – |
| – | O=C1c2cc(F)cc(F)c2OCC1c1ccccc1 (configuration not stated) | 2 | IC50 (Aromatase [4]): Not Active |
| – | COc1ccc2c(c1)C(=O)C(c1ccc(Oc3ccccc3)cc1)CO2 (configuration not stated) | – | IC50 (Aromatase [4]): Not Active |
